Screens: PubChem BioAssay, Johns Hopkins Ion Channel Center
MrgX1 ag = activates human MrgX1 receptor signaling; Q96LB2; MrgX1-HEK293 cells, Fluo-4 calcium fluorescence, agonist mode; stronger effect = higher value; B-score at 10 µM; hit rate 0.44% among 310,000; AID 588627;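 active means calcium response B-score plate-corrected fluorescence ratio at least 3 library SD, with starting fluorescence B-score inside 5 SD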
Target sequence (Q96LB2 whole entry, looked up): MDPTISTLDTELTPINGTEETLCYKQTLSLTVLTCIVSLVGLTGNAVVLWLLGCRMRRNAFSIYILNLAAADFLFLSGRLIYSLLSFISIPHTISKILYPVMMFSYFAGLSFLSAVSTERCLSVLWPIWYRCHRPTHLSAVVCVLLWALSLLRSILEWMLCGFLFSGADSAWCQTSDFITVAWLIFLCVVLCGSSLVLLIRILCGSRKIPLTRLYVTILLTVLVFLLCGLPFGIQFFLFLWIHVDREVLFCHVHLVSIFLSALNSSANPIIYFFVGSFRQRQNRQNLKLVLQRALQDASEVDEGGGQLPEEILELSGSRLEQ
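Test system: HEK293 cells stably expressing human MrgX1 receptor; Input: fifteen thousand cells per well; Dosing: compound delivered in addition one of three; Schedule: overnight seeding, then 1 h dark dye loading; Technique: Fluo-4 NW calcium fluorescence; Measure: B-scored fluorescence response ratio; Controls: positive and negative controls per plate.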
MrgX1 PAM = allosterically activates human MrgX1 receptor signaling; hit rate 0.63% among 310,000; MrgX1-HEK293, Fluo-4 calcium flux, FDSS; stronger effect = higher value; Q96LB2; B-score at 10 µM;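 active means plate-corrected calcium response at least 3 library SD above typical, normal starting fluorescence, not activating the receptor alone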;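 further: compound read alongside a low EC10 to EC30 dose of BAM8-22 agonist; peak minus trough fluorescence over baseline measured at the second addition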
RGS4 inh = inhibitors of human RGS4. P49798. HEK293 M3R/RGS4 inducible, Fluo-4 calcium flux; stronger effect = higher value; triggered by carbachol at its EC20. B-score at 10 µM. hit rate 0.45% among 310,000. AID 463165;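 active means B-score, a plate-corrected calcium signal, over three deviations above library mean, with baseline fluorescence within five deviations of library mean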;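 further: RGS4 expression induced by doxycycline in cells with stable M3 receptor; B-score is computed from the integrated fluorescence ratio over baseline after carbachol; higher B-score means a larger calcium signal and so more RGS4 inhibition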
Target sequence (P49798 whole entry, looked up): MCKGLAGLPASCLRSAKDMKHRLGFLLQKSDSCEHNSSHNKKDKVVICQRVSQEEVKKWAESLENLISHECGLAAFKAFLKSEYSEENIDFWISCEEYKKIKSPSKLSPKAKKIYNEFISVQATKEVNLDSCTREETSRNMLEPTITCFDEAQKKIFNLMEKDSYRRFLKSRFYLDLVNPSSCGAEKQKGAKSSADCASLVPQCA
RGS4 act = RGS4 potentiation or activation. HEK293 M3R/inducible RGS4, carbachol calcium flux Fluo4; stronger effect = lower value. B-score at 10 µM. hit rate 0.92% among 310,000. AID 463111;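 active means B-score of the integrated calcium signal more than 4 SD below the library mean, with starting fluorescence not abnormally high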;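 further: negative B-score means reduced calcium response which marks RGS4 activation or potentiation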
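test system = HEK293 cells with stable M3R and inducible RGS4 | schedule = recording 10 s baseline at 1 Hz, 100 s post-agonist | technique = Fluo4-AM (2 µM) calcium-flux fluorescence, kinetic read | measure = Agonist-evoked peak-minus-minimum fluorescence over baseline, integrated ratio, B score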
MrgX1 antag = human MrgX1 receptor antagonism, primary screen; B-score at 10 µM; MRGX1-HEK293 calcium flux, Fluo-4, BAM8-22 antagonism; stronger effect = lower value; hit rate 1.3% among 310,000; AID 588676; Q96LB2;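 active means calcium-response B-score plate-corrected more than 3 library SD below zero, starting fluorescence within 5 deviations, no agonist response on first addition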;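 further: peak minus trough fluorescence over baseline after final BAM8-22 challenge near maximal dose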
RGS4 inh valid = validation of RGS4 inhibitors. shares compounds with RGS4 inh. HEK293 M3R/RGS4, carbachol calcium Fluo-4 fluorescence; carbachol added at its EC20; 0 = buffer wells, 100 = carbachol control. calcium response, % at 10 µM. hit rate 65% among 1,700;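 active means duplicate-averaged calcium response above the buffer-only control mean plus 5 SD of those controls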;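 further: integrated fluorescence ratio F max minus min over baseline F0; higher response in RGS4-induced cells means RGS4 inhibition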
RGS4 uninduced = checks RGS4 inhibitor effects in non-induced HEK293 M3R cells | shares compounds with RGS4 inh | carbachol calcium Fluo-4; submaximal (EC20) carbachol stimulus; buffer wells 0%, carbachol control wells 100% | activity (percent), % at 10 µM | hit rate 20% among 1,900 | AID 493000; call rule not given here;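 further: RGS4 induction absent so cells express M3R without RGS4; higher means more calcium signal and flags a non-specific hit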
RGS4 inh ctr2 = second RGS4 inhibitor counter-screen in uninduced cells lacking carbachol. shares compounds with RGS4 inh. HEK293 M3R/RGS4 non-induced, Fluo-4 calcium, no carbachol; normalised: buffer wells 0%, carbachol wells 100%. calcium response (agonist-mode artifact), % at 10 µM. hit rate 22% among 1,900. AID 493001;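 active means duplicate-averaged calcium rise in uninduced cells above buffer wells' mean plus 5 SD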
The depositor's hits bear a star; i = inactive; / = no result shown. This is a sample that favours compounds with a hit; in the whole collection about 3.5% have one here.

SMILES	MrgX1 ag	MrgX1 PAM	RGS4 inh	RGS4 act	MrgX1 antag	RGS4 inh valid	RGS4 uninduced	RGS4 inh ctr2
CCCCNC(=S)Nc1cccc(C(C)=O)c1	i	i	i	i	i	/	/	/
Cc1ccc(C(C[N+](=O)[O-])Sc2ccc(N)cc2)cc1 (stereo not given)	33*	i	14*	i	i	28%*	i	i
Cc1nn2c(-c3ccc(F)cc3)ccnc2c1Br	i	i	i	i	i	/	i	i
COc1ccc(CCNC(=O)Cn2ccc3c(OC)cccc3c2=O)cc1OC	i	i	i	i	i	/	/	/
CCC(=O)Nc1ccccc1C(=O)OCC(=O)c1ccccc1	i	i	i	i	i	/	/	/
CC1CCCCN1CCNC(=O)c1ccc2c(=O)n(Cc3ccc(Cl)cc3)c(=S)[nH]c2c1 (stereo not given)	i	i	i	i	i	/	/	/
C/C(=N/NC(=O)c1ccc(Br)o1)c1cccc(NC(=O)c2ccc(C)o2)c1	i	i	i	i	i	/	/	/
Cc1ccc(C(C2=C(O)CC(C)(C)CC2=O)C2C(=O)CC(C)(C)CC2=O)s1 (stereo not given)	i	i	14*	i	i	35%*	44%*	i
COc1cccc(/C=C2/C(=O)NN(c3ccc(C)c(C)c3)C2=O)c1	i	i	15*	i	i	9.5%*	i	i
COCCNC(=O)Cn1c(=O)n(CCCC(=O)NCc2ccc3c(c2)OCO3)c(=O)c2sccc21	i	i	i	i	i	/	/	/
O=C(Nc1cc(C(F)(F)F)ccc1N1CCOCC1)c1n[nH]c(=O)c2ccccc12	i	i	7.5*	i	i	24%*	i	i
O=C(N/N=C\c1cc(Br)c(Br)o1)c1cncc(Br)c1	i	i	i	i	i	/	/	/
O=C(O)c1ccc2c(=O)n3c(nc2c1)/C(=C/c1ccc(Cl)c(Cl)c1)CC3	i	i	16*	i	i	30%*	i	i
CNC[C@H](O)c1ccc(O)c(O)c1	39*	i	4.9*	i	i	32%*	57%*	i
CCN(CC)S(=O)(=O)c1ccc(N2CCN(C)CC2)c(NC(=O)Nc2ccc(C)cc2)c1	i	i	i	i	i	/	/	/
O=C1/C(=C/c2ccccc2)CCC1C1CCCC1 (stereo not given)	i	i	i	i	i	/	/	/
O=C1/C(=C/c2cccnc2)Sc2ccccc21	47*	i	7.9*	i	i	42%*	46%*	32%*
C/C(=N\NC(=S)NCc1ccccc1)c1ccc(C)o1	i	i	i	i	i	/	/	/
CC(NCC(O)COC1CCC(C(C)(C)C)CC1)c1ccccc1 (stereo not given)	i	i	10*	i	i	5.0%*	i	i
CC(=O)c1cccc(OCc2cc(C(=O)N3CCC(N4CCCCC4)CC3)no2)c1	i	i	i	i	i	/	/	/
CCn1c(SCC(=O)OC2CCCCC2)nc2ccccc2c1=O	i	i	5.5*	i	i	14%*	i	i
COc1ccc(N2C(=O)CSC2c2ccc3c(c2)OCO3)c(OC)c1 (stereo not given)	i	i	i	i	i	/	/	/
Cc1ccc(S(=O)(=O)N(C)C)cc1NC(=O)c1cc(=O)c2ccccc2o1	i	i	i	i	i	/	/	/
Cc1noc(C(=O)N2CCN(Cc3ccc4c(c3)OCO4)CC2)c1Cl	i	i	i	i	i	/	/	/
CCOc1ccc(OCCNCc2ccc(OC(C)C(=O)N(C)C)c(OCC)c2)cc1 (stereo not given)	i	i	i	i	i	/	/	/
SMILES	MrgX1 ag	MrgX1 PAM	RGS4 inh	RGS4 act	MrgX1 antag	RGS4 inh valid	RGS4 uninduced	RGS4 inh ctr2
COc1cc(C(=O)Nc2ccc3c(c2)N(C(=O)CN2CCN(C)CC2)c2ccccc2CC3)cc(OC)c1OC	i	i	i	i	i	/	/	/
O=C(N/N=C/c1ccncc1)c1ccc(COc2cccc3cccnc23)cc1	i	i	i	i	i	/	/	/
O=C1S/C(=C\c2ccc(O)c([N+](=O)[O-])c2)C(=O)N1Cc1cccc([N+](=O)[O-])c1	i	i	i	i	i	/	/	/
Cc1ccc(C)c(Oc2cc(NN3CCCCC3)c([N+](=O)[O-])cc2[N+](=O)[O-])c1	i	i	i	i	i	/	/	/
COCC(=O)Nc1cc(Cl)ccc1C	i	i	i	i	i	/	/	/
COc1cc(OC)cc(-c2cc(N)n(S(=O)(=O)c3cccc4nsnc34)n2)c1	i	i	4.8*	i	i	8.0%*	i	i
CC1=NN(Cc2ccccc2)C(=O)C1C(c1ccc(Cl)cc1)C(C#N)C#N (stereo not given)	i	i	i	i	i	i	i	7.0%*
CN1CCN(Cc2c(C(=O)N/N=C/c3cccc(Br)c3)nnn2-c2nonc2N)CC1	i	i	i	i	i	/	/	/
Cc1ccc(C2C(C#N)=C(N)Oc3cc(C)oc(=O)c32)o1 (stereo not given)	i	i	7.3*	i	i	22%*	i	i
COc1ccc(/C=C\C(=O)c2c(O)ccc3c(C)cc(=O)oc23)cc1	i	i	i	i	i	/	i	i
Cc1cccc(/C=C/C(=O)c2ccc([N+](=O)[O-])o2)c1	i	i	7*	i	i	20%*	i	8.5%*
CCOC(=O)c1cnc(-n2nc(C)cc2C)nc1Nc1ccc(OC)cc1	i	i	i	i	i	/	/	/
Cc1cc(Br)cc2c1N(C)C(=O)C2(c1ccc(O)cc1)c1ccc(O)cc1	i	i	27*	i	i	76%*	43%*	i
O=c1c2ccccc2nc2c3ccccc3c(NCc3ccccn3)nn12	i	i	14*	i	i	12%*	i	i
COC(=O)/C=C/S(=O)(=O)c1ccc(NC(C)=O)cc1	i	i	6*	i	i	54%*	38%*	13%*
COc1cc(C2C(C#N)=C(N)Oc3cc(O)ccc32)cc2c1OCO2 (stereo not given)	i	i	12*	i	i	29%*	i	i
OCC1OC(n2cnc3c(NC4CCCC4)ncnc32)C(O)C1O (stereo not given)	i	i	4.7*	i	i	41%*	i	312%*
